# Key:
# Penicillium digitatum [1] = assay: Fungicidal activity against Penicillium digitatum infected Valenica oranges assessed as fruit weight loss at 600 mg/L treated for 1 min at 20 degC postharvest at 20 hr after fungal conidial inoculation measured after 21 days of storage at 17 degC in presence of 2% SBC (water Rvb = 11.89%); assay type: functional
# Fruit [2] = assay: Drug residues in Citrus sinensis cvs. Valencia late (Valencia oranges) at 400 mg/L treated for 1 min at 40 degC postharvest measured immediately post-drug treatment in presence of 0.5% SBC by GC analysis; assay type: ADME
# Method in brief: (§1)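 'Valencia' oranges were dipped 1 min in TBZ at 600 mg/L (20 °C, ±0.5, 1 or 2% wt/vol SBC), 400 mg/L (40 °C, ±SBC) or 200 mg/L (50 °C, alone), then air-dried. They were sampled at 0, 10 and 20 days at 17 °C. Peel of five fruit was frozen, and 5 g of homogenate was extracted with ethyl acetate/hexane (1/1) plus NaCl. The extract was dried under N2, taken up in acetone and analysed by GC. Results are mg/kg on a whole-fruit basis.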
# Fruit [3] = assay: Drug residues in Citrus sinensis cvs. Valencia late (Valencia oranges) at 600 mg/L treated for 1 min at 20 degC postharvest measured after 10 days of storage at 17 degC in presence of 1% SBC by GC analysis; assay type: ADME; method in brief: as §1
# Penicillium digitatum [4] = assay: Fungicidal activity against TBZ-resistant Penicillium digitatum infected Nova mandarins assessed as postharvest green mold incidence at 200 mg/L treated for 1 min at 50 degC at 20 hr after fungal conidial inoculation measured after 5 days of storage at 20 degC (water Rvb = 95.0%); assay type: functional
# Inner fruit [5] = assay: Drug residues in Citrus sinensis cvs. Salustiana (Salustiana oranges) inner fruit at 600 mg/L treated for 1 min at 50 degC postharvest measured after overnight incubation at 17 degC by GC analysis; assay type: ADME
# Method in brief: (§2)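 'Salustiana' oranges were washed with water and air-dried. They were dipped 1 or 3 min in TBZ 600 mg/L at 20 or 50 °C, or 1 min in TBZ 600 mg/L plus 2% SBC at 20 °C, then dried overnight at 17 °C in the dark. Surface residue was taken by water extraction and wax residue by chloroform extraction. Inner residue was measured in fruit after both extractions. Extracts were dried under N2, taken up in acetone and analysed by GC. Values are mg/kg on a whole-fruit basis.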
# Penicillium digitatum [6] = assay: Fungicidal activity against TBZ-sensitive Penicillium digitatum infected Valencia oranges assessed as postharvest green mold incidence at 600 mg/L treated for 1 min at 20 degC at 20 hr after fungal conidial inoculation measured after 7 days of storage at 20 degC (water Rvb = 92.5%); assay type: functional
# Penicillium digitatum [7] = assay: Fungicidal activity against Penicillium digitatum infected Valenica oranges assessed as fruit weight loss at 400 mg/L treated for 1 min at 40 degC postharvest at 20 hr after fungal conidial inoculation measured after 7 days of storage at 17 degC in presence of 1% SBC (water Rvb = 4.49%); assay type: functional
# Penicillium digitatum [8] = assay: Fungicidal activity against Penicillium digitatum infected Valenica oranges assessed as fruit weight loss at 600 mg/L treated for 1 min at 20 degC postharvest at 20 hr after fungal conidial inoculation measured after 7 days of storage at 17 degC in presence of 0.5% SBC (water Rvb = 3.90%); assay type: functional
# Fruit [9] = assay: Drug residues in Citrus sinensis cvs. Valencia late (Valencia oranges) at 400 mg/L treated for 1 min at 40 degC postharvest measured after 10 days of storage at 17 degC by GC analysis; assay type: ADME; method in brief: as §1
# Penicillium digitatum [10] = assay: (§3) Fungicidal activity against TBZ-sensitive Penicillium digitatum infected Valencia oranges assessed as postharvest green mold incidence at 400 mg/L treated for 1 min at 40 degC at 20 hr after fungal conidial inoculation measured after 7 days of storage at 20 degC in presence of 2% SBC (water Rvb = 14.2%); assay type: functional
# Method in brief: (§4)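 Fruit were surface-disinfected in 1 g/L hypochlorite for 30 s, rinsed, dried, then wounded twice equatorially (2 mm × 2 mm rod). Inoculation was a 1 min dip in P. digitatum conidia, 1 × 10^5 conidia/mL final. Fruit were held 20 h at 20 °C and 90% RH, dipped 1 min (SBC wt/vol), and air-dried. Storage was 20 °C, 90% RH. Decay incidence (% fruit with lesions) was scored at 5 d for mandarins and 7 d for oranges. Three replicates of 40 fruit were used; arcsin-transformed data were compared by LSD, p ≤ 0.05.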
# Penicillium digitatum [11] = assay: Fungicidal activity against TBZ-sensitive Penicillium digitatum infected Valencia oranges assessed as postharvest green mold incidence at 400 mg/L treated for 1 min at 40 degC at 20 hr after fungal conidial inoculation measured after 7 days of storage at 20 degC (water Rvb = 66.7%); assay type: functional
# Fruit [12] = assay: Drug residues in Citrus sinensis cvs. Valencia late (Valencia oranges) at 200 mg/L treated for 1 min at 50 degC postharvest measured immediately post-drug treatment by GC analysis; assay type: ADME; method in brief: as §1
# Fruit [13] = assay: Drug residues in Citrus sinensis cvs. Valencia late (Valencia oranges) at 400 mg/L treated for 1 min at 40 degC postharvest measured after 10 days of storage at 17 degC in presence of 0.5% SBC by GC analysis; assay type: ADME; method in brief: as §1
# Fruit [14] = assay: Drug residues in Citrus sinensis cvs. Valencia late (Valencia oranges) at 600 mg/L treated for 1 min at 20 degC postharvest measured after 10 days of storage at 17 degC in presence of 2% SBC by GC analysis; assay type: ADME; method in brief: as §1
# Penicillium digitatum [15] = assay: (§5) Fungicidal activity against TBZ-resistant Penicillium digitatum infected Valencia oranges assessed as postharvest green mold incidence at 600 mg/L treated for 1 min at 20 degC at 20 hr after fungal conidial inoculation measured after 7 days of storage at 20 degC in presence of 1% SBC (water Rvb = 54.2%); assay type: functional
# Inner fruit [16] = assay: Drug residues in Citrus sinensis cvs. Salustiana (Salustiana oranges) inner fruit at 600 mg/L treated for 1 min at 20 degC postharvest measured after overnight incubation at 17 degC by GC analysis; assay type: ADME; method in brief: as §2
# Penicillium digitatum [17] = assay: Fungicidal activity against Penicillium digitatum infected Valenica oranges assessed as fruit weight loss at 400 mg/L treated for 1 min at 40 degC postharvest at 20 hr after fungal conidial inoculation measured after 21 days of storage at 17 degC (water Rvb = 8.83%); assay type: functional
# Penicillium digitatum [18] = assay: as §3, with “TBZ-resistant” for “TBZ-sensitive”, “0.5%” for “2%”, “81.7%)” for “14.2%)”; assay type: functional
# Fruit [19] = assay: Drug residues in Citrus sinensis cvs. Valencia late (Valencia oranges) at 600 mg/L treated for 1 min at 20 degC postharvest measured after 10 days of storage at 17 degC in presence of 0.5% SBC by GC analysis; assay type: ADME; method in brief: as §1
# Cuticular wax = assay: Drug residues in Citrus sinensis cvs. Salustiana (Salustiana oranges) cuticular wax at 600 mg/L treated for 1 min at 20 degC postharvest measured after overnight incubation at 17 degC in presence of 2% SBC by GC analysis; assay type: ADME; method in brief: as §2
# Penicillium digitatum [20] = assay: as §5, with “TBZ-sensitive” for “TBZ-resistant”, “30.8%)” for “54.2%)”; assay type: functional; method in brief: as §4
# Penicillium digitatum [21] = assay: Fungicidal activity against Penicillium digitatum infected Valenica oranges assessed as fruit weight loss at 400 mg/L treated for 1 min at 40 degC postharvest at 20 hr after fungal conidial inoculation measured after 21 days of storage at 17 degC in presence of 2% SBC (water Rvb = 13.47%); assay type: functional
smiles,measurement,setting,value
c1ccc2[nH]c(-c3cscn3)nc2c1 [THIABENDAZOLE],Activity,Penicillium digitatum [1],13.39%
same,Drug uptake,Fruit [2],0.79 mg/kg
same,Drug uptake,Fruit [3],1.45 mg/kg
same,Activity,Penicillium digitatum [4],65%
same,Drug uptake,Inner fruit [5],0.17 mg/kg
same,Activity,Penicillium digitatum [6],31.7%
same,Activity,Penicillium digitatum [7],3.98%
same,Activity,Penicillium digitatum [8],4.28%
same,Drug uptake,Fruit [9],0.89 mg/kg
same,Activity,Penicillium digitatum [10],12.5%
same,Activity,Penicillium digitatum [11],14.2%
same,Drug uptake,Fruit [12],0.45 mg/kg
same,Drug uptake,Fruit [13],0.76 mg/kg
same,Drug uptake,Fruit [14],1.23 mg/kg
same,Activity,Penicillium digitatum [15],25%
same,Drug uptake,Inner fruit [16],0.13 mg/kg
same,Activity,Penicillium digitatum [17],8.96%
same,Activity,Penicillium digitatum [18],14.2%
same,Drug uptake,Fruit [19],1.4 mg/kg
same,Drug uptake,Cuticular wax,0.46 mg/kg
same,Activity,Penicillium digitatum [20],9.2%
same,Activity,Penicillium digitatum [21],13.98%
